Experiments:
Human alphaherpesvirus 1 [1] = assay: Antiviral activity against thymidine kinase-deficient ACV-resistant HSV1 KOS infected in human HEL cells assessed as inhibition of virus-induced cytopathicity after 3 days; format: functional, organism-based; details: Human alphaherpesvirus 1, KOS, 72 h
Punta Toro virus = assay: Antiviral activity against Punta Toro virus infected in african green monkey Vero cells assessed as inhibition of virus-induced cytopathicity after 3 days; format: functional, organism-based; details: 72 h
In short: (§1)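 Confluent cell monolayers infected with 100 CCID50 virus; after 2 h adsorption at 37 °C, virus removed and serial compound dilutions added (DMSO stocks 10 mg/ml). Incubated 37 °C for 3 days until complete CPE in untreated virus control.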

[2] = Cytotoxicity against african green monkey Vero cells assessed as minimum cytotoxic concentration required to cause microscopically detectable alteration in normal cell morphology; format: cell-based; details: chlorocebus sabaeus
In short: (§2)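 Run in parallel with antiviral assays on uninfected cell cultures; test compounds from 10 mg/ml DMSO stocks in serial dilution. Value is minimum cytotoxic concentration (MCC) producing microscopically detectable alteration of normal cell morphology.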

[3] = Cytotoxicity against HEL cells assessed as minimum cytotoxic concentration required to cause microscopically detectable alteration in normal cell morphology; format: cell-based; details: human; in short: as §2
[4] = test system: Respiratory syncytial virus; assay: Antiviral activity against RSV infected in human HeLa cells assessed as inhibition of virus-induced cytopathicity after 3 days; format: functional, organism-based; details: 72 h
In short: as §1, with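 “control. EC50 = concentration protecting 50% of infected cells from viral cytopathogenicity; ">" marks highest concentration tested.” for “control.”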

Human alphaherpesvirus 1 [5] = assay: Antiviral activity against HSV1 KOS infected in human HEL cells assessed as inhibition of virus-induced cytopathicity after 3 days; format: functional, organism-based; details: Human alphaherpesvirus 1, KOS, 72 h
[6] = test system: Mammalian orthoreovirus 1; assay: Antiviral activity against Reovirus 1 infected in african green monkey Vero cells assessed as inhibition of virus-induced cytopathicity after 3 days; format: functional, organism-based; details: Mammalian orthoreovirus 1, Vero, 72 h
In short: as §1, with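 “control. EC50 = concentration protecting 50% of infected cells from viral cytopathogenicity; ">" marks highest concentration tested.” for “control.”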

Coxsackievirus B4 [7] = assay: Antiviral activity against Coxsackievirus B4 infected in african green monkey Vero cells assessed as inhibition of virus-induced cytopathicity after 3 days; format: functional, organism-based; details: Enterovirus B, 72 h
In short: as §1, with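 “control. EC50 = concentration protecting 50% of infected cells from viral cytopathogenicity; ">" marks highest concentration tested.” for “control.”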

Sindbis virus = assay: Antiviral activity against Sindbis virus infected in african green monkey Vero cells assessed as inhibition of virus-induced cytopathicity after 3 days postinfection; format: functional, organism-based; details: 72 h
In short: as §1, with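 “control. EC50 = concentration protecting 50% of infected cells from viral cytopathogenicity; ">" marks highest concentration tested.” for “control.”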

Human alphaherpesvirus 2 = assay: Antiviral activity against HSV2 G infected in human HEL cells assessed as inhibition of virus-induced cytopathicity after 3 days; format: functional, organism-based; details: Human alphaherpesvirus 2, strain G, 72 h
In short: as §1, with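 “control. EC50 = concentration protecting 50% of infected cells from viral cytopathogenicity; ">" marks highest concentration tested.” for “control.”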

[8] = Selectivity index, ratio of MCC for human HeLa cells to EC50 for Coxsackievirus B4; format: toxicity, cell-based; details: read-out: Selectivity Index
In short: (§3)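 The ratio was MCC/EC50. MCC was the minimum concentration causing microscopically visible change in normal morphology of uninfected HEL, HeLa or Vero cells, scored in parallel with the antiviral test. EC50 came from the CPE assay: 100 CCID50 infection, 2 h adsorption at 37 °C, serial compound dilutions, and 3 days at 37 °C. It was the concentration protecting 50% of cells from virus-induced CPE.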

Coxsackievirus B4 [9] = assay: Antiviral activity against Coxsackievirus B4 infected in human HeLa cells assessed as inhibition of virus-induced cytopathicity after 3 days; format: functional, organism-based; details: Enterovirus B, 72 h; in short: as §1
[10] = test system: Vesicular stomatitis virus; assay: Antiviral activity against Vesicular stomatitis virus infected in human HEL cells assessed as inhibition of virus-induced cytopathicity after 3 days; format: functional, organism-based; details: 72 h
[11] = test system: Vesicular stomatitis virus; assay: Antiviral activity against Vesicular stomatitis virus infected in human HeLa cells assessed as inhibition of virus-induced cytopathicity after 3 days; format: functional, organism-based; details: 72 h
Vaccinia virus = assay: Antiviral activity against Vaccinia virus infected in human HEL cells assessed as inhibition of virus-induced cytopathicity after 3 days; format: functional, organism-based; details: Orthopoxvirus vaccinia, 72 h
Human respirovirus 3 = assay: Antiviral activity against Parainfluenza virus type 3 infected in african green monkey Vero cells assessed as inhibition of virus-induced cytopathicity after 3 days; format: functional, organism-based; details: Human respirovirus 3, Vero, 72 h
In short: as §1, with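 “control. EC50 = concentration protecting 50% of infected cells from viral cytopathogenicity; ">" marks highest concentration tested.” for “control.”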

[12] = Cytotoxicity against human HeLa cells assessed as minimum cytotoxic concentration required to cause microscopically detectable alteration in normal cell morphology; format: cell-based; in short: as §2
[13] = Selectivity index, ratio of MCC for african green monkey Vero cells to EC50 for Reovirus 1; format: toxicity, cell-based; details: read-out: Selectivity Index; in short: as §3
[14] = Selectivity index, ratio of MCC for human HEL cells to EC50 for sVesicular stomatitis virus; format: toxicity, cell-based; details: read-out: Selectivity Index; in short: as §3
[15] = Selectivity index, ratio of MCC for african green monkey Vero cells to EC50 for Punta Toro virus; format: toxicity, cell-based; details: read-out: Selectivity Index; in short: as §3
[16] = Selectivity index, ratio of MCC for african green monkey Vero cells to EC50 for Sindbis virus; format: toxicity, cell-based; details: read-out: Selectivity Index; in short: as §3
[17] = Selectivity index, ratio of MCC for african green monkey Vero cells to EC50 for Coxsackievirus B4; format: toxicity, cell-based; details: read-out: Selectivity Index; in short: as §3

SMILES	EC50 (Human alphaherpesvirus 1 [1])	EC50 (Punta Toro virus)	MCC [2]	MCC [3]	EC50 [4]	EC50 (Human alphaherpesvirus 1 [5])	EC50 [6]	EC50 (Coxsackievirus B4 [7])	EC50 (Sindbis virus)	EC50 (Human alphaherpesvirus 2)	EC50 (Coxsackievirus B4 [9])	EC50 [10]	EC50 [11]	EC50 (Vaccinia virus)	EC50 (Human respirovirus 3)	MCC [12]	also measured
Cc1ccc(C2=NN(C(N)=S)C(c3ccc(OCc4ccccc4)cc3)C2)cc1 (configuration not stated)	> 20 µg/mL	> 20 µg/mL	100 µg/mL	100 µg/mL	> 0.8 µg/mL	> 20 µg/mL	> 20 µg/mL	> 20 µg/mL	> 20 µg/mL	> 20 µg/mL	> 0.8 µg/mL	> 20 µg/mL	> 0.8 µg/mL	> 20 µg/mL	> 20 µg/mL	4 µg/mL	selectivity ratio [8]: 5
CC(=O)N1N=C(c2ccc(C)cc2)CC1c1ccc(OCc2ccccc2)cc1 (configuration not stated)	> 4 µg/mL	> 4 µg/mL	20 µg/mL	20 µg/mL	> 4 µg/mL	> 4 µg/mL	> 4 µg/mL	> 4 µg/mL	> 4 µg/mL	> 4 µg/mL	> 4 µg/mL	> 4 µg/mL	> 4 µg/mL	> 4 µg/mL	> 4 µg/mL	20 µg/mL	selectivity ratio [13]: 5; selectivity ratio [14]: 5; selectivity ratio [15]: 5; selectivity ratio [8]: 5; selectivity ratio [16]: 5; selectivity ratio [17]: 5
NC(=S)N1N=C(c2ccc(Br)cc2)CC1c1ccc(OCc2ccccc2)cc1 (configuration not stated)	> 20 µg/mL	> 20 µg/mL	100 µg/mL	100 µg/mL	> 20 µg/mL	> 20 µg/mL	> 20 µg/mL	> 20 µg/mL	> 20 µg/mL	> 20 µg/mL	> 20 µg/mL	> 20 µg/mL	> 20 µg/mL	> 20 µg/mL	> 20 µg/mL	100 µg/mL	
CC(=O)N1N=C(c2ccc(Br)cc2)CC1c1ccc(OCc2ccccc2)cc1 (configuration not stated)	> 20 µg/mL	> 20 µg/mL	100 µg/mL	100 µg/mL	> 20 µg/mL	> 20 µg/mL	> 20 µg/mL	> 20 µg/mL	> 20 µg/mL	> 20 µg/mL	> 20 µg/mL	> 20 µg/mL	> 20 µg/mL	> 20 µg/mL	> 20 µg/mL	100 µg/mL	
Cc1ccc(C2=NN(C3=NC(=O)CS3)C(c3ccc(OCc4ccccc4)cc3)C2)cc1 (configuration not stated)	> 4 µg/mL	> 20 µg/mL	100 µg/mL	20 µg/mL	> 20 µg/mL	> 4 µg/mL	> 20 µg/mL	> 20 µg/mL	> 20 µg/mL	> 4 µg/mL	> 20 µg/mL	> 4 µg/mL	> 20 µg/mL	> 4 µg/mL	> 20 µg/mL	100 µg/mL	selectivity ratio [14]: 5
NC(=S)N1N=C(c2ccc(Cl)cc2)CC1c1ccc(OCc2ccccc2)cc1 (configuration not stated)	> 100 µg/mL	> 100 µg/mL	> 100 µg/mL	> 100 µg/mL	> 100 µg/mL	> 100 µg/mL	> 100 µg/mL	> 100 µg/mL	> 100 µg/mL	> 100 µg/mL	> 100 µg/mL	> 100 µg/mL	> 100 µg/mL	> 100 µg/mL	> 100 µg/mL	> 100 µg/mL	
O=C1CSC(N2N=C(c3ccc(Cl)cc3)CC2c2ccc(OCc3ccccc3)cc2)=N1 (configuration not stated)	> 20 µg/mL	> 20 µg/mL	100 µg/mL	100 µg/mL	> 20 µg/mL	> 20 µg/mL	> 20 µg/mL	> 20 µg/mL	> 20 µg/mL	> 20 µg/mL	> 20 µg/mL	> 20 µg/mL	> 20 µg/mL	> 20 µg/mL	> 20 µg/mL	100 µg/mL	
Cc1ccc(C2=NN(c3nc(-c4ccc(C)cc4)cs3)C(c3ccc(OCc4ccccc4)cc3)C2)cc1 (configuration not stated)	> 20 µg/mL	> 100 µg/mL	> 100 µg/mL	100 µg/mL	> 100 µg/mL	> 20 µg/mL	> 100 µg/mL	> 100 µg/mL	> 100 µg/mL	> 20 µg/mL	> 100 µg/mL	> 20 µg/mL	> 100 µg/mL	> 20 µg/mL	> 100 µg/mL	> 100 µg/mL	
Cc1ccc(-c2csc(N3N=C(c4ccccc4)CC3c3ccc(OCc4ccccc4)cc3)n2)cc1 (configuration not stated)	> 100 µg/mL	> 20 µg/mL	100 µg/mL	> 100 µg/mL	> 100 µg/mL	> 100 µg/mL	> 20 µg/mL	> 20 µg/mL	> 20 µg/mL	> 100 µg/mL	> 100 µg/mL	> 100 µg/mL	> 100 µg/mL	> 100 µg/mL	> 20 µg/mL	> 100 µg/mL	
O=C1CSC(N2N=C(c3ccccc3)CC2c2ccc(OCc3ccccc3)cc2)=N1 (configuration not stated)	> 20 µg/mL	> 20 µg/mL	100 µg/mL	100 µg/mL	> 20 µg/mL	> 20 µg/mL	> 20 µg/mL	> 20 µg/mL	> 20 µg/mL	> 20 µg/mL	> 20 µg/mL	> 20 µg/mL	> 20 µg/mL	> 20 µg/mL	> 20 µg/mL	100 µg/mL	
CC(=O)N1N=C(c2ccccc2)CC1c1ccc(OCc2ccccc2)cc1 (configuration not stated)	> 20 µg/mL	> 20 µg/mL	100 µg/mL	100 µg/mL	> 100 µg/mL	> 20 µg/mL	> 20 µg/mL	> 20 µg/mL	> 20 µg/mL	> 20 µg/mL	> 100 µg/mL	> 20 µg/mL	> 100 µg/mL	> 20 µg/mL	> 20 µg/mL	> 100 µg/mL	
Cc1ccc(-c2csc(N3N=C(c4ccc(Cl)cc4)CC3c3ccc(OCc4ccccc4)cc3)n2)cc1 (configuration not stated)	> 20 µg/mL	> 20 µg/mL	100 µg/mL	100 µg/mL	> 100 µg/mL	> 20 µg/mL	> 20 µg/mL	> 20 µg/mL	> 20 µg/mL	> 20 µg/mL	> 100 µg/mL	> 20 µg/mL	> 100 µg/mL	> 20 µg/mL	> 20 µg/mL	> 100 µg/mL	
Cc1ccc(C2=NN(c3nc(-c4ccc(Cl)cc4)cs3)C(c3ccc(OCc4ccccc4)cc3)C2)cc1 (configuration not stated)	> 20 µg/mL	> 20 µg/mL	100 µg/mL	100 µg/mL	> 20 µg/mL	> 20 µg/mL	> 20 µg/mL	> 20 µg/mL	> 20 µg/mL	> 20 µg/mL	> 20 µg/mL	> 20 µg/mL	> 20 µg/mL	> 20 µg/mL	> 20 µg/mL	100 µg/mL	
Clc1ccc(-c2csc(N3N=C(c4ccccc4)CC3c3ccc(OCc4ccccc4)cc3)n2)cc1 (configuration not stated)	> 20 µg/mL	> 20 µg/mL	100 µg/mL	100 µg/mL	> 20 µg/mL	> 20 µg/mL	> 20 µg/mL	> 20 µg/mL	> 20 µg/mL	> 20 µg/mL	> 20 µg/mL	> 20 µg/mL	> 20 µg/mL	> 20 µg/mL	> 20 µg/mL	100 µg/mL	

— ChEMBL document CHEMBL1153616, “Synthesis and antiviral activity of new pyrazole and thiazole derivatives” (Eur J Med Chem, 2009)
